In the RNAGym collection of RNA variant scans (doi:10.1126/science.aae0568):
Fewer inactive variants are shown than the library holds.

B1: tRNA (parent)
chain: GUUCCGUUGGCGUAAUGGUAACGCGUCUCCCUCCUAAGGAGAAGACUGCGGGUUCGAGUCCCGUACGGAACG

Variants of: B1
Experiment: yeast fitness relative to wild type (ratio to wild type); higher = fitter; tRNA-Arg(CCU), competitive growth, 37 C, YPD
How it was run: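 Amplicons of the tRNA-Arg(CCU) gene were sequenced, 100-nucleotide paired-end, from the start population and from each end population of a pooled yeast competition. The competition, in six parallel replicates, lasted 24 hours in YPD at 37°C. Fitness relative to wild type was calculated from changes in genotype frequencies. Genotypes had to have ≥ 100 starting reads, and estimates < 0.5 were set to 0.5.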

Variant | yeast fitness
C11G A15G U28G C29U C33G C46G A57C | ≤ 0.5
C11A U16C G18C A45C A57C C62U | ≤ 0.5
C11A U32A C33U U47A | ≤ 0.5
C11A G39A | 0.63
C11A U19G A36G U54C A69C | 0.54
C11G A15U C34A A42C G48A C55U | ≤ 0.5
C11A C61U A65G G67C | ≤ 0.5
C11A U19A C29A U32A U54C C55G C60G A65G | ≤ 0.5
C11A C30G C31U U32C G52A | 0.566
C11G A14C A57C C61A A69C | 0.581
C11A C24U | 0.61
C11A C24G C30G A57U G68U | ≤ 0.5
C11A C27G U35A A43U | ≤ 0.5
C11A U32G C61A | 0.58
C11A G18A A36G A42C | 0.711
C11A G58A G68A A69U A70U | ≤ 0.5
C11A G51A U53A | ≤ 0.5
C11A C33G | 0.654
C11A C33U | 0.533
C11A C33U U54C | ≤ 0.5
C11A C27A A40C A43G G48C A65G | 0.541

Variant | yeast fitness
C11A U19G C49A | ≤ 0.5
C11A G25C C29U C62A | ≤ 0.5
C11A U35A U53A | ≤ 0.5
C11G A14U A42U | 0.638
C11A C31A G51C | ≤ 0.5
C11G A15U C24G A40G C61A | ≤ 0.5
C11G A14U G17A A36G G41A U53A G58C A70C | ≤ 0.5
C11G A14G G17A G48C C62U C66G A70G | ≤ 0.5
C11G A14G C27A G38A A65C | ≤ 0.5
C11A C30G A45U G56C | ≤ 0.5
C11A C34A C55U C60A | ≤ 0.5
C11A U16C C34G A65G G67A | ≤ 0.5
C11A C31A C61G A65C A70C | ≤ 0.5
C11A G17C C22G G23C G58C A70G | ≤ 0.5
C11A U35A A37C A43G | 0.511
C11A U13A C31G | 0.608
C11A C31G C33U C61G U64A | ≤ 0.5
C11G A20C C24G C66U | ≤ 0.5
C11A U28C C46A C55U C61U | ≤ 0.5
C11A U19G A36G U53C U54C A69C | ≤ 0.5
C11G A15C C24G C46A C66U | ≤ 0.5

Variant | yeast fitness
C11G A14G A37G G44A C60A C62U U64C G68A A69C | ≤ 0.5
C11A U32C | 0.739
C11A C30U C49A | ≤ 0.5
C11A C29A G56A C66G | ≤ 0.5
C11A U16A C30G G44C C61A | ≤ 0.5
C11A C27G U32C C33U C62U A65G | ≤ 0.5
C11A C27U G44U U64G A65G | 0.593
C11A C29G | 0.654
C11A U13A A42U G50A C55A | ≤ 0.5
C11G A20C C49G | ≤ 0.5
C11A C31U C62A | ≤ 0.5
C11A C31U C62U | 0.544
C11A C55G C66A | ≤ 0.5
C11G A15G | 0.596
C11A G12C | 0.612
C11A G52A C62U | ≤ 0.5
C11G A15G C33G G52C A69C | ≤ 0.5
C11A G12A G48A G50A | ≤ 0.5
C11G A14C A37C G44C | ≤ 0.5
C11A C33A A36C | 0.506
C11A G51A U59A | ≤ 0.5

Variant | yeast fitness
C11G A14G G48A C55U A65C | 0.759
C11A U13A A20U | ≤ 0.5
C11A C33A A36C G63C C66G | 0.582
C11A U59C | 0.527
C11A U19C C31U U53A | ≤ 0.5
C11A G18A C31U | 0.535
C11A G68C | 0.656
C11A U28G C34U G67A | ≤ 0.5
C11A C29A A57G A65C | ≤ 0.5
C11A C31U A70U | 0.629
C11G A15C C24U A43U G68A | ≤ 0.5
C11A U32A C33U G68C | ≤ 0.5
C11A U32A C34A A65C | ≤ 0.5
C11G A14G A37G G44A G63A | 0.55
C11A C24U G38C | ≤ 0.5
C11G A15U C34A A42C | ≤ 0.5
C11G A14G A21U A40U U54A C55U | ≤ 0.5
C11G A15G A21G A37G A57U C60U C62G | ≤ 0.5
C11A U16C U32G C49G C55A | 0.546
C11A U16C U32G A36G C49G C55A | 0.53
C11A C33U A43U G67A | ≤ 0.5
